esBAF inh = inhibitors of esBAF chromatin remodeling in mouse ES cells; Bmi1-luciferase knock-in reporter, 24 h; 100% = twice the neutral-well signal; 2% of 350,000 active; AID 602393; reporter increase, % at 12.5 µM; in the data active = activation above about 40%; inconclusive = no clear call, values can overlap the other calls;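 note: a rise in the Bmi1 reporter signal indicates esBAF inhibition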
Wnt act = activates Wnt/beta-catenin signaling in a reporter cell assay; activator, plate reader; activation, % at 9.35 µM; 1.2% of 300,000 active; in the data active = activation above about 30%, passing the limit was not always enough; inconclusive = no clear call, values can overlap the other calls
XiGFP reactiv = X-chromosome reactivation activator | 0.055% of 360,000 active | XiGFP mouse fibroblasts, % GFP-positive cells imaging, 3 d; cells co-treated with 5-aza-dC sensitizer; scaled so ellipticine positive control = 100% | activation, % at 7.58 µM | AID 743238;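 active = mean normalized replicate activation at least 10% and every replicate at or above 10%; inconclusive = only one of the two criteria met; inactive = mean below 10% and not all replicates reach 10%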
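assay system = SV40-immortalized XiGFP fibroblast cells, line 68-5-11 | buffer or medium = DMEM plus 5-aza-dC sensitizer | doses = single-point pinned compound dosing | times = 3-day compound exposure, then 15 min fixation at room temperature | benchmarks = positive control ellipticine, 6 µM final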
MITF TRPM1 HTS = increases MITF-driven TRPM1 promoter luciferase signal; SK-MEL-5 TRPM1-promoter luciferase, 24 h; % of positive control, neutral wells = 0; 0.75% of 300,000 active; activation, % at 12.5 µM;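 active = mean activation of at least 80% with every replicate also reaching 80%; inconclusive = mean reaches 80% but some replicate falls short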
Vif inh = HIV Vif inhibition; HEK293T cells, Vif self-association by quenched fluorescence, imaging, 24 h; AID 602346; inhibition, % at 7.49 µM; 0.35% of 340,000 active; in the data active = inhibition above about 50%, passing the limit was not always enough; inconclusive = no clear call, values can overlap the other calls; inactive = below about 31%
Ring1 derepress = de-represses Ring1 in mouse ESCs, confirming esBAF inhibition | 550 tested, under 10 active | fold change at 33 µM | AID 743176 | mouse ESC E14, Ring1 mRNA RT-qPCR fold change | shares compounds with esBAF inh;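 active = Ring1 gene expression raised more than 2-fold over untreated cells in both replicates at either tested dose; inconclusive = only one replicate above 2-fold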;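 note: Ring1 transcript normalised to actin housekeeping signal by TaqMan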
Fgf4 repress = confirmation of esBAF inhibitors: Fgf4 repression in mouse ESCs | AID 743177 | mouse ESC E14, Fgf4 mRNA qPCR fold change; active compounds read low | Fgf4 expression fold change at 33 µM | 4% of 550 active | shares compounds with esBAF inh;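 active = Fgf4 expression under 0.8 fold of control in both repeat measurements at one or both tested doses; inconclusive = under 0.8 fold in just a single repeat measurement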;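 note: Fgf4 transcript normalised to actin in duplex TaqMan qPCR; cells exposed to compound for 24 h before lysis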
Bmi1 derepress = esBAF inhibition confirmed by Bmi1 de-repression. shares compounds with esBAF inh. mouse ESE14 ES cells, Bmi1 mRNA qPCR fold; active compounds read high. fold change at 33 µM. 550 tested, under 10 active. AID 743180;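 active = Bmi1 expression fold change above 6 at either tested concentration, seen in replicate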;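 note: higher fold means more Bmi1 de-repression and stronger esBAF inhibition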
A549 tox SP = A549 cell cytotoxicity; plate reader; shares compounds with esBAF inh; cell viability change % (negative = cytotoxic), % at 25 µM, hits read low; 550 tested, under 10 active; AID 743188; call rule not given here
HepG2 cytotox SP = cytotoxicity in HepG2 cells | shares compounds with esBAF inh | plate reader; active compounds read low | activity change, negative = inhibition, % at 25 µM | 4% of 550 active; in the data active = activity change below about -50%
HEK293 tox SP = kills or reduces viability of HEK293 cells | shares compounds with esBAF inh | HEK293 cytotoxicity, plate reader | activity change, negative = inhibition, % at 25 µM, hits read low | 3% of 550 active | AID 743190; in the data active = activity change below about -38%, passing the limit was not always enough
Numbers stand for hits; - = inactive; ? = inconclusive; . = no result shown. This is a sample that favours compounds with a hit; in the whole collection about 2.6% have one here.

SMILES	esBAF inh	Wnt act	XiGFP reactiv	MITF TRPM1 HTS	Vif inh	Ring1 derepress	Fgf4 repress	Bmi1 derepress	A549 tox SP	HepG2 cytotox SP	HEK293 tox SP
O=C(CCCc1ccccn1)c1ccc(-c2ccccc2)cc1	55	-	-	?	-	-	?	-	-	-	-
CC(C)(O)c1cc2ccc(C#Cc3ccsc3)cc2c(=O)o1	71	-	-	-	-	-	-	-	-	-	-
O=C(NC(=S)Nc1ccc(O)cc1)C1CCCC1	-	-	-	-	-	.	.	.	.	.	.
Cc1ccc(NC(=O)CN2C(=O)N/C(=C/c3ccccc3OCc3cccc(C(=O)O)c3)C2=O)cc1	-	-	-	-	-	-	-	-	-	-	-
c1ccc(Nc2cccc(Nc3ccccc3)n2)cc1	59	.	.	-	.	-	?	-	-	-	-
O=C(NC(=S)NCCc1ccccc1)c1ccccc1F	-	-	-	-	-	.	.	.	.	.	.
Nc1cc(-c2ccc(Cl)cc2)nn1-c1ccccc1	58	49	-	119	-	.	.	.	.	.	.
N/C(=N\OC(=O)C1CCCCC1)c1ccc(Cl)cc1	65.3	-	-	-	-	-	-	-	-	-	-
Oc1c(C(c2ccc(Cl)cc2)N2CCCC2)cc(Cl)c2cccnc12 (configuration not stated)	.	-	-	-	-	.	.	.	.	.	.
Cc1ccc(NC(=O)c2ccc(S(=O)(=O)NCc3ccco3)cc2)nc1	.	-	-	-	-	.	.	.	.	.	.
COc1ccc(C)c2sc(=NC(=O)c3cccc(N4C(=O)CCC4=O)c3)n(C)c12	75.8	-	-	-	-	-	-	-	-	-	-
COc1ccc(CCC(=O)N2CCc3ccccc32)cc1	62.8	-	.	.	-	-	-	-	-	-	-
Cn1c(COc2ccccc2)nc2ccccc21	57	42	-	.	-	-	-	-	-	-	-
O=C(c1cccs1)N(C(=O)c1cccs1)c1ccc(Br)cn1	65.0	56.3	.	-	-	-	-	-	-	-	-
CC1(C)Cc2c(c(N3CCCC3)nc3sc(C(=O)Nc4ccccc4)c(N)c23)CO1	59	-	-	-	-	-	-	-	-	-	-
COc1ccc(-c2[nH]ncc2CN2CCCO2)cc1F	.	-	-	-	-	.	.	.	.	.	.
COc1ccc(CN(C)C[C@@H]2OCCCC[C@H](C)Oc3ccc(N(C)C)cc3C(=O)N([C@H](C)CO)C[C@H]2C)cc1	-	.	-	.	.	.	.	.	.	.	.
O=C(NCc1ccco1)c1cc(-c2cccc(Cl)c2)on1	.	.	.	-	-	.	.	.	.	.	.
COc1ccc(-c2ccc3oc(-c4ccsc4)cc(=O)c3c2)cn1	68	48	-	138	-	-	-	-	-	-	-
C[C@@H]1CC=CCCNC(=O)[C@@H](Cc2ccccc2)N(C)C(=O)c2ccccc2O1 (mixture of isomers)	.	.	-	.	.	.	.	.	.	.	.
COc1ccc(C(CC(=O)N2CCCCC2)c2c(O)cc(OC)cc2OC)cc1 (configuration not stated)	-	-	-	-	-	.	.	.	.	.	.
CC(=O)c1ccc(NC(=O)c2cc(C)nc3ccccc23)cc1	62.0	-	-	-	-	-	-	-	-	-	-
CC(=Nc1ccccc1O)c1sc2ccccc2c1O	82.7	85.5	-	-	-	-	-	-	-	-	-
CCOC(=O)c1sc2nc(-c3cccnc3)ccc2c1N	.	52	-	-	-	.	.	.	.	.	.
NC(=O)c1ccc(-c2noc(-c3ccccc3F)n2)cc1	-	-	-	-	-	.	.	.	.	.	.
SMILES	esBAF inh	Wnt act	XiGFP reactiv	MITF TRPM1 HTS	Vif inh	Ring1 derepress	Fgf4 repress	Bmi1 derepress	A549 tox SP	HepG2 cytotox SP	HEK293 tox SP
COc1ccc(-n2nc(C(=O)NCC(=O)N3CCN(c4ccccc4F)CC3)c3ccccc3c2=O)cc1	-	-	-	?	-	-	?	-	-	-65.7	-
CN(C)c1ccc(C=Cc2nccc3ccccc23)cc1	70	-	-	.	.	-	-	-	-	-75	-63
CCOC(=O)Cn1c(=NC(=O)C2COc3ccccc3O2)sc2cc(S(N)(=O)=O)ccc21 (configuration not stated)	-	-	-	-	-	.	.	.	.	.	.
Nc1nc(-c2ccccc2)cs1	?	.	.	-	-	.	.	.	.	.	.
C=CCN(C(=O)CC(NC(C)=O)c1ccccc1)c1nc(-c2ccc(S(C)(=O)=O)cc2)cs1 (configuration not stated)	78	-	-	-	-	-	-	-	-	-	-
COc1ccc(OC(=O)N(C)C[C@H]2OCc3cn(nn3)CCCC(=O)N([C@@H](C)CO)C[C@@H]2C)cc1	-	.	-	.	.	.	.	.	.	.	.
CCN1CC(=O)N2[C@H](CO)[C@H](c3ccc(Br)cc3)[C@@H]2C1	.	.	-	.	.	.	.	.	.	.	.
CC(=O)Nc1sc(N/N=C\c2ccccc2F)nc1-c1cccs1	.	-	-	-	-	.	.	.	.	.	.
Brc1ccccc1-n1nnc(-c2cccnc2)n1	?	-	-	?	-	.	.	.	.	.	.
CNC[C@H]1Oc2ccc(N)cc2CC(=O)N(C)C[C@H]1C	.	.	-	.	.	.	.	.	.	.	.
C[C@@H]1CN([C@@H](C)CO)C(=O)c2cc(NC(=O)Nc3ccc4c(c3)OCO4)ccc2O[C@@H](C)CCCCO[C@@H]1CN(C)Cc1ccncc1	-	.	-	.	.	.	.	.	.	.	.
N#C[C@H]1[C@H](c2ccc(C#CC3CCCC3)cc2)[C@@H](CO)N1C(=O)Cc1ccccn1	.	.	-	.	.	.	.	.	.	.	.
Clc1ccc(-c2nnc(-c3cccc4ccccc34)o2)cc1	71.0	39.1	-	-	-	-	-	-	-	-	-
C[C@@H]1CN([C@@H](C)CO)C(=O)c2cc(NS(=O)(=O)c3ccc(F)cc3)ccc2O[C@@H](C)CCCCO[C@H]1CN(C)S(=O)(=O)c1cn(C)cn1	-	.	-	.	.	.	.	.	.	.	.
Nc1nc(SCc2ccccc2)c2ncn(C3CCCCC3)c2n1	84.6	-	-	-	-	-	0.78	-	-	-	-
COc1ccc(C2CC(c3ccccc3)=NN2C(=O)COC(=O)CNC(=O)c2ccccc2)cc1 (configuration not stated)	-	-	-	-	-	.	.	.	.	.	.
Cc1ccn2c(CC(C)(C)C)c(-c3ccc(F)cc3)nc2c1	65	55	-	.	-	-	-	-	-	-	-
CCCC1CCC(c2nc(-c3cccnc3)no2)CC1 (configuration not stated)	60.1	.	.	-	-	-	?	-	-	-	-
O=C(Nc1ccc2oc(Cc3ccc(Cl)cc3)nc2c1)c1cccnc1	-	.	.	-	-	.	.	.	.	.	.
